Experiment [1] deals with CRKP. Briefly: Lethal CRKP pneumonia model, survival. The experiment is classed as in vivo, BALB/c mice. The conditions noted are these: single dose; TINA 10 mg/kg, imipenem 8 mg/kg, or 10 + 8 mg/kg; n = 10. The method in brief: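 Female BALB/c mice (n = 10 per group) infected with 5 × 10^7 CFU CRKP. Thirty minutes later they were treated with PBS, test compound 10 mg/kg, imipenem 8 mg/kg, or test compound plus imipenem (10 + 8 mg/kg) as a single or double dose. Survival was followed for 7 days postinfection and cumulative survival calculated.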

Experiment [2] has as its system CRKP. Description: Resistance development assay, 20 passages. The experiment is classed as cell-based, K. pneumoniae. As to conditions: Klebsiella pneumoniae. The method in brief:
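Log-phase CRKP clinical isolate diluted in LB broth containing imipenem, with or without test compound, and cultured at 37°C for serial passaging.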

In experiment [3] the test system is CRKP. Briefly: Time-dependent killing assay. The experiment is classed as cell-based, K. pneumoniae. The conditions noted are these: TINA 20 μg/ml or imipenem 8 μg/ml alone, 24 hours.
The test system of the next experiment is CRKP, CRE, and CRAB. Briefly: Acute pneumonia models, blood indicators, histology and inflammation. It is filed as in vivo, BALB/c mice. The conditions noted are these: TINA 10 mg/kg or imipenem 8 mg/kg, single dose.

Converted amounts (≈) assume the structure as drawn. Like-named read-outs stand apart in the source and are kept apart here.

Results on one compound are retold here after paper PMC12542962 (Science Advances, 2025).

By MIC is commonly meant the smallest concentration in the dilution series that meets the test's criterion for growth inhibition. As for `C[C@@H](O)[C@H]1C(=O)N2C(C(=O)O)=C(SCCN=CN)C[C@H]12` [Imipenem, imipenem], the “survival rate at dpi 7” value in the experiment with CRKP [1] is given as 30%. For the same compound, the MIC in the experiment on CRKP [2] (read-out: MIC after 20 passages) is 2050 µg/mL (≈ 6.84 mM); in the experiment with CRKP [2] (read-out: MIC before passaging) it was 64 µg/mL (≈ 0.214 mM). Besides, the “change in bacteria counts, monotherapy” value with CRKP [3] is recorded as “increased by two orders of magnitude in bacteria counts”. For the same compound, the “effect of monotherapy on live bacteria in the lungs” value in the experiment with CRKP, CRE, and CRAB was “mere effects on eliminating live bacteria in the lungs”.
